Experimental data as given in article PMC3262452 (Virology, 2011).
Where two headings read alike, the source gives them in different places. Marks after values point to notes of the source that are not given here.

Columns and labels:
wt HIV-1 RT RNase H = wt HIV-1 RT RNase H (Human immunodeficiency virus type 1 group M subtype B, UniProt P04585); assay: In vitro RT-RNase H activity; type: biochemical; details: read-out: IC50 RT-RNase H, recombinant HIV-1 RT
HOS cells [1] = assay: ATP based luciferase assay; type: cell-based, human; details: for CC50: read-out: CC50 ATP-lite, HOS cells
HIV-1 RT DNA polymerase = HIV-1 RT DNA polymerase (Human immunodeficiency virus type 1 group M subtype B, UniProt P04585); assay: In vitro RT RNA-dependent DNA polymerase activity; type: biochemical; details: read-out: IC50 RT-DNA polymerase, recombinant HIV-1 RT
WT HIV = assay: microbe, parasite or virus in culture; type: cell-based, HIV-1
AZT-R HIV = assay: microbe, parasite or virus in culture; type: cell-based, HIV-1
HOS cells [2] = assay: XTT cell viability assay; type: cell-based, human; details: read-out: CC50 XTT
Summary of the method: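 HOS cells were grown in DMEM with 3.5% fetal bovine serum, 3.5% newborn calf serum and penicillin/streptomycin, then exposed to test compounds. Viability was measured with a commercial XTT kit, in which mitochondrial enzymes reduce the tetrazolium to an orange product read by absorbance. CC50 is the concentration killing half the HOS cells. Runs were done once or twice.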

[3] = read-out: IC50 WT HIV, RNHI alone, HOS cells, luciferase based assay
[4] = read-out: IC50 AZT-R HIV, RNHI alone, HOS cells, luciferase based assay
[5] = Human immunodeficiency virus 1, HOS, read-out: 3TC IC50
[6] = Human immunodeficiency virus 1, HOS, read-out: AZT IC50
[7] = Human immunodeficiency virus 1, HOS, read-out: AZT IC50 + NaN3

## Cc1c[nH]c2c1C(c1ccc(O)c(O)c1)C(C#N)=C(N)O2 (stereo not shown) [F0915-1507]
Wt HIV-1 RT RNase H
  IC50: 5.8 ± 2.2 µM
HOS cells [1]; 50 μM, one or two assays
  % ATP relative to untreated HOS: 46^a %
HOS cells [1]
  CC50: 44 ± 14 µM
HIV-1 RT DNA polymerase
  IC50: > 100 µM
WT HIV
  effect of RNHI on the AZT IC50 (fold increase): no significant effect
WT HIV; [3]
  IC50: 50 µM
AZT-R HIV
  effect of RNHI on the AZT IC50 (fold increase): no significant effect
AZT-R HIV; [4]
  IC50: 49 µM
HOS cells [2]
  CC50: 52 µM

## Cc1ccnc2c1NC(=O)c1cccnc1N2C1CC1 [NVP, nevirapine, reference compound]
WT HIV; 40 nM NVP, HOS cells
  reduction of infectivity of the virus stock: ~ 60%
AZT-R HIV; Human immunodeficiency virus 1, HOS, read-out: IC50 of NVP for blocking replication
  IC50: 0.027 ± 0.001 µM

## Nc1ccn([C@H]2CS[C@@H](CO)O2)c(=O)n1 [3TC, 2', 3'-dideoxy-3'-thiacytidine, reference compound]
WT HIV
  Fold decrease of 3TC IC50 by NVP: 2 fold
WT HIV; [5]
  IC50: 8 ± 3 µM
AZT-R HIV
  Fold decrease of 3TC IC50 by NVP: ~2 fold
AZT-R HIV; [5]
  IC50: 24 ± 14 µM

## O=C(O)CC1CC(=O)Oc2c1ccc(O)c2O (stereo not shown) [F3284-8495]
Wt HIV-1 RT RNase H
  IC50: 3.3 ± 0.7 µM
HOS cells [1]; 70 μM, one or two assays
  % ATP relative to untreated HOS: 87^a %
HOS cells [1]
  CC50: 67 µM
HIV-1 RT DNA polymerase
  IC50: > 100 µM
WT HIV
  effect of RNHI on the AZT IC50 (fold increase): little to no effect
WT HIV; [3]
  IC50: 58 µM
AZT-R HIV
  effect of RNHI on the AZT IC50 (fold increase): decreased the AZT IC50
AZT-R HIV; [4]
  IC50: 54 µM
HOS cells [2]
  CC50: 120 µM

## O=C(CSc1ncccc1C(=O)O)c1ccc(O)c(O)c1 [F3253-0041]
Wt HIV-1 RT RNase H
  IC50: 2.9 ± 1.1 µM
HOS cells [1]; 70 μM, one or two assays
  % ATP relative to untreated HOS: 92^a %
HOS cells [1]
  CC50: 160 µM
HIV-1 RT DNA polymerase
  IC50: > 100 µM
WT HIV
  effect of RNHI on the AZT IC50 (fold increase): little to no effect
WT HIV; [3]
  IC50: 70 µM
AZT-R HIV
  effect of RNHI on the AZT IC50 (fold increase): decreased the AZT IC50
AZT-R HIV; [4]
  IC50: 59 µM
HOS cells [2]
  CC50: 370 µM

## O=C1NC(=Nc2ccccc2O)S/C1=C/c1ccc(O)c(O)c1 [F0888-0058]
Wt HIV-1 RT RNase H
  IC50: 5 ± 2.6 µM
HOS cells [1]; 20 μM
  % ATP relative to untreated HOS: 41 ± 4%
HOS cells [1]
  CC50: 14 ± 3 µM
HIV-1 RT DNA polymerase
  IC50: 29.6 ± 1.4 µM
WT HIV
  effect of RNHI on the 3TC IC50 (fold increase): ~ 1.7 fold
  effect of RNHI on the AZT IC50 (fold increase): no significant effect
WT HIV; [3]
  IC50: 34 µM
AZT-R HIV
  effect of RNHI on the 3TC IC50: did not see a significant effect
  effect of RNHI on the AZT IC50 (fold increase): 2 fold
AZT-R HIV; [4]
  IC50: 30 µM
HOS cells [2]
  CC50: 16 ± 5 µM

## O=C1S/C(=C\c2ccc(O)c(O)c2)C(=O)N1c1ccc(O)cc1 [F0444-0019]
Wt HIV-1 RT RNase H
  IC50: 5 ± 1.8 µM
HOS cells [1]; 20 μM
  % ATP relative to untreated HOS: 36 ± 10%
HOS cells [1]
  CC50: 14 ± 6 µM
HIV-1 RT DNA polymerase
  IC50: 18.5 ± 5.9 µM
WT HIV
  effect of RNHI on the 3TC IC50 (fold increase): ~ 3 fold
  effect of RNHI on the AZT IC50 (fold increase): ~ 5 fold
WT HIV; [3]
  IC50: 24 µM
AZT-R HIV
  effect of RNHI on the 3TC IC50: insignificant
  effect of RNHI on the AZT IC50 (fold increase): ~ 5 fold
AZT-R HIV; [4]
  IC50: 28 µM
HOS cells [2]
  CC50: 24 ± 3 µM

## [N-]=[N+]=[N-].[Na+] [NaN3, sodium azide, reference compound]
HOS cells [1]; 0.5 mM
  % ATP relative to untreated HOS: 31 ± 8%
HOS cells [1]; 0.5 mM NaN3
  reduction of the level of ATP in HOS cells: ~ 70%
WT HIV
  effect of NaN3 on the IC50 for AZT: no significant effect
AZT-R HIV
  effect of NaN3 on the IC50 for AZT: no significant effect

## Cc1cn([C@H]2C[C@H](N=[N+]=[N-])[C@@H](CO)O2)c(=O)[nH]c1=O [AZT, zidovudine, reference compound]
WT HIV; [6]
  IC50: 0.004 ± 0.003 µM
WT HIV; [7]
  IC50: 0.004 ± 0.002 µM
WT HIV; WT HIV, 40 nM NVP, not statistically significant
  Fold decrease of AZT IC50 by NVP: 1 fold
WT HIV; WT HIV, 0.5 mM NaN3, not statistically significant
  Fold decrease of AZT IC50 by NaN3: 0 fold
AZT-R HIV; AZT-R HIV, 40 nM NVP, not statistically significant
  Fold decrease of AZT IC50 by NVP: 2 fold
AZT-R HIV; AZT-R HIV, 0.5 mM NaN3, not statistically significant
  Fold decrease of AZT IC50 by NaN3: 1.4 fold
AZT-R HIV; [6]
  IC50: 0.041 ± 0.038 µM
AZT-R HIV; [7]
  IC50: 0.056 ± 0.037 µM
